Assay [1] concerns the target Gamma-secretase. Briefly: Inhibition of gamma secretase C100Flag cleavaging activity in HeLa cell membranes assessed as M-amyloid beta-40 production by cell free assay. Further details: species or system Homo sapiens. In short, it runs like this: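 IC50 taken as the geometric mean of at least two experiments, each run with six data points.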
In assay [2] the target is Gamma-secretase. Briefly: Inhibition of gamma secretase activity in human H4 cells transfected with APP695 mutant assessed as beta amyloid(1-40) production by whole cell assay. The assay is classed as cell-based. In short, it runs like this:
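Cells were plated at about 30,000 per well and left to attach for about 6 h at 37 °C. They were then washed to clear secreted Aβ and given fresh medium containing compound for overnight incubation at 37 °C. Secreted Aβ in the harvested medium was measured by immunoassay. IC50 is the geometric mean of at least two experiments, six data points each.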

On to `CCCCNC(C)c1sc(NC(=O)[C@H](CCC)NC(=O)Cc2cc(F)cc(F)c2)nc1C` (stereo partly specified), for which the IC50 at Gamma-secretase [1] was determined as 7.1 nM; on Gamma-secretase [2], 3.7 nM.
On the same counts, the results for `CCC[C@H](NC(=O)Cc1cc(F)cc(F)c1)C(=O)Nc1nc(C)c(C)s1` are 141 nM and 94.1 nM.
On the same counts, the results for `CCC[C@H](NC(=O)[C@@H](O)C(C)(C)C)C(=O)Nc1ncc(C(C)(C)O)s1` are 94.9 nM and 37.3 nM.
The corresponding values for `CCCCN(CC)Cc1cnc(NC(=O)[C@H](CCC)NC(=O)Cc2cc(F)cc(F)c2)s1` are 30 nM and 12.7 nM.
As for `CCC[C@H](NC(=O)[C@@H](O)C(C)C)C(=O)Nc1ncc(C(C)CCCC(C)(C)OC)s1` (stereo partly specified), the figures for the IC50 on Gamma-secretase [1] and on Gamma-secretase [2] were 5.9 nM and 0.3 nM, respectively.
On the same counts, the results for `CC[C@H](NC(=O)CCc1cc(F)cc(F)c1)C(=O)Nc1ncc(C(C)CCCC(C)(C)OC)s1` (stereo partly specified) are 13.6 nM and 0.08 nM.
On the same counts, the results for `CCC[C@H](NC(=O)[C@@H](O)C(C)C)C(=O)Nc1ncc([C@H](C)CCCC(C)(C)OC)s1` are 9 nM and 7.49 nM.
The corresponding values for `CCCCNC(C)c1cnc(NC(=O)[C@H](CCC)NC(=O)Cc2cc(F)cc(F)c2)s1` (stereo partly specified) are 6 nM and 2 nM.
Consider `CCC[C@H](NC(=O)[C@@H](O)C(C)(C)C)C(=O)Nc1ncc([C@H](C)CCCC(C)(C)OC)s1`, for which the IC50 on Gamma-secretase [1] came to 9.9 nM; on Gamma-secretase [2], 1.14 nM.
The corresponding values for `CCC[C@H](NC(=O)[C@@H](O)C(C)(C)C)C(=O)Nc1ncc(C(C)CCCC(C)(C)O)s1` (stereo partly specified) are 7.4 nM and 0.22 nM.
The corresponding values for `CCC[C@H](NC(=O)Cc1cc(F)cc(F)c1)C(=O)Nc1nc(C)c(C(C)NC)s1` (stereo partly specified) are 51.8 nM and 50.5 nM.
The corresponding values for `CCC[C@H](NC(=O)Cc1cc(F)cc(F)c1)C(=O)Nc1nc(C)c(C(C)NCC(C)C)s1` (stereo in doubt; 34a) are 3.1 nM and 2.5 nM.
Regarding `CC[C@H](NC(=O)CCc1cc(F)cc(F)c1)C(=O)Nc1ncc([C@H](C)CCCC(C)(C)OC)s1`, the figures for the IC50 at Gamma-secretase [1] and on Gamma-secretase [2] were 727 nM and 81.5 nM, respectively.
On the same counts, the results for `CCC[C@H](NC(=O)CCc1cc(F)cc(F)c1)C(=O)Nc1ncc(C(C)CCCC(C)(C)O)s1` (stereo partly specified) are 6 nM and 0.05 nM.
On the same counts, the results for `CCC[C@H](NC(=O)Cc1cc(F)cc(F)c1)C(=O)Nc1nc(C)c(C(C)NCC)s1` (stereo partly specified) are 155 nM and 42 nM.
The corresponding values for `CCC[C@H](NC(=O)Cc1cc(F)cc(F)c1)C(=O)Nc1ncc(CNCC)s1` are 63.2 nM and 104 nM.
Take `CCC[C@H](NC(=O)Cc1cc(F)cc(F)c1)C(=O)Nc1nc(C)c(C(C)NCCC(C)C)s1` (stereo partly specified): the results for the IC50 at Gamma-secretase [1] and at Gamma-secretase [2] were 5 nM and 2 nM, respectively.
On the same counts, the results for `CCC[C@H](NC(=O)Cc1cc(F)cc(F)c1)C(=O)Nc1nc(C)c(C(C)N2CCN(C)CC2)s1` (stereo partly specified) are 28.3 nM and 26.1 nM.
On the same counts, the results for `CCC[C@H](NC(=O)Cc1cc(F)cc(F)c1)C(=O)Nc1nc(C)c(C(C)NCCC(C)(C)C)s1` (stereo partly specified) are 5.9 nM and 2 nM.
As to `CCC[C@H](NC(=O)Cc1cc(F)cc(F)c1)C(=O)Nc1ncc(CN2CCOCC2)s1`, the IC50 on Gamma-secretase [1] is 30 nM; at Gamma-secretase [2], 12.7 nM.
On the same counts, the results for `CCC[C@H](NC(=O)Cc1cc(F)cc(F)c1)C(=O)Nc1ncc(CN)s1` are 200 nM and 93 nM.
On the same counts, the results for `CCC[C@H](NC(=O)Cc1cc(F)cc(F)c1)C(=O)Nc1ncc(C(C)N[C@H](C(=O)OC)C(C)C)s1` (stereo partly specified) are 4 nM and 0.7 nM.
On the same counts, the results for `CCC[C@H](NC(=O)Cc1cc(F)cc(F)c1)C(=O)Nc1nc(C)c(C(C)NCC(C)C)s1` (stereo in doubt; 34b) are 33 nM and 31.6 nM.
As for `CC[C@H](NC(=O)CCc1cc(F)cc(F)c1)C(=O)Nc1ncc([C@@H](C)CCCC(C)(C)OC)s1`, the results for the IC50 on Gamma-secretase [1] and at Gamma-secretase [2] were 30 nM and 0.1 nM, respectively.
As for `CCC[C@H](NC(=O)[C@@H](O)c1cc(F)cc(F)c1)C(=O)Nc1ncc(C(CC)CC)s1`, the IC50 on Gamma-secretase [1] stood at 6.2 nM; on Gamma-secretase [2] it was 0.3 nM.
The corresponding values for `CCCC(CCC)c1cnc(NC(=O)[C@H](CCC)NC(=O)Cc2cc(F)cc(F)c2)s1` are below 34.6 nM and 0.8 nM.
On the same counts, the results for `CCC[C@H](NC(=O)Cc1cc(F)cc(F)c1)C(=O)Nc1ncc(C(CC)CC)s1` are 26.3 nM and 2.2 nM.
As to `CCC[C@H](NC(=O)[C@@H](O)c1ccccc1)C(=O)Nc1ncc(C(O)(CC)CC)s1`, the figures for the 50% inhibitory concentration (IC50) on Gamma-secretase [1] and on Gamma-secretase [2] were 2.8 nM and 2.2 nM, respectively.
In the case of `CCC[C@H](NC(=O)Cc1cc(F)cc(F)c1)C(=O)Nc1ncc(C(C)NC(C)C)s1` (stereo partly specified), the IC50 on Gamma-secretase [1] was 42.4 nM; at Gamma-secretase [2] it was 29.8 nM.
The corresponding values for `CCC[C@H](NC(=O)Cc1cc(F)cc(F)c1)C(=O)Nc1nc(C)c(C(C)NCC(C)C)s1` (stereo in doubt; 34) are 10 nM and 4.8 nM.
On the same counts, the results for `CCC[C@H](NC(=O)Cc1cc(F)cc(F)c1)C(=O)Nc1ncc(C(O)(CC)CC)s1` are 1 nM and 1.2 nM.
Turning to `CCC[C@H](NC(=O)Cc1cc(F)cc(F)c1)C(=O)Nc1ncc(C(C)NCCC(C)C)s1` (stereo partly specified), the half-maximal inhibitory concentration (IC50) on Gamma-secretase [1] came to 2.6 nM; at Gamma-secretase [2], 1.2 nM.
On the same counts, the results for `CCC[C@H](NC(=O)CCc1cc(F)cc(F)c1)C(=O)Nc1ncc(C(C)CCCC(C)(C)OC)s1` (stereo partly specified) are 10 nM and 0.14 nM.
On to `CCC[C@H](NC(=O)C(=O)C(C)(C)C)C(=O)Nc1ncc(C(C)C)s1`, for which the IC50 on Gamma-secretase [1] was found to be 116 nM; at Gamma-secretase [2] it was 16.8 nM.
On the same counts, the results for `CCC[C@H](NC(=O)Cc1cc(F)cc(F)c1)C(=O)Nc1ncc(C(C)NCC(C)(C)C)s1` (stereo partly specified) are 134 nM and 231 nM.
The corresponding values for `CCC[C@H](NC(=O)Cc1cc(F)cc(F)c1)C(=O)Nc1ncc(C(C)C)s1` are 30 nM and 5.1 nM.
The corresponding values for `CCC[C@H](NC(=O)Cc1cc(F)cc(F)c1)C(=O)Nc1nc(C)c(CC)s1` are 30 nM and 12.9 nM.
As to `COC(C)(C)CCCC(C)c1cnc(NC(=O)[C@H](C)NC(=O)CCc2cc(F)cc(F)c2)s1` (stereo partly specified), the IC50 turned out to be 30 nM on Gamma-secretase [1] and 0.22 nM on Gamma-secretase [2].
On the same counts, the results for `CCC[C@H](NC(=O)[C@@H](O)C(C)C)C(=O)Nc1ncc([C@@H](C)CCCC(C)(C)OC)s1` are 9 nM and 0.3 nM.
The corresponding values for `CCC[C@H](NC(=O)Cc1cc(F)cc(F)c1)C(=O)Nc1nc(C)c(C(C)NCC(F)(F)F)s1` (stereo partly specified) are 10 nM and 4.5 nM.
The corresponding values for `CCC[C@H](NC(=O)[C@@H](O)C(C)(C)C)C(=O)Nc1ncc([C@@H](C)CCCC(C)(C)OC)s1` are 10 nM and 0.11 nM.
Regarding `CCC[C@H](NC(=O)Cc1cc(F)cc(F)c1)C(=O)Nc1ncc(C(C)NCC(C)C)s1` (stereo partly specified), the IC50 on Gamma-secretase [1] and on Gamma-secretase [2] was 4.2 nM each time.
Take `CCC[C@H](NC(=O)Cc1cc(F)cc(F)c1)C(=O)Nc1ncc(C(C)CC(C)(C)C)s1` (stereo partly specified): the IC50 at Gamma-secretase [1] was 64.8 nM; at Gamma-secretase [2], 1.6 nM.
Take `CCC[C@H](NC(=O)Cc1cc(F)cc(F)c1)C(=O)Nc1ncc(C(C)NCCC(C)(C)C)s1` (stereo partly specified): the results for the IC50 at Gamma-secretase [1] and on Gamma-secretase [2] were 2.7 nM and 1.2 nM, respectively.
The corresponding values for `CCC[C@H](NC(=O)[C@@H](O)C(C)(C)C)C(=O)Nc1ncc(C(C)CCCC(C)(C)OC)s1` (stereo partly specified) are 13 nM and 0.43 nM.
On the same counts, the results for `CCCNC(C)c1cnc(NC(=O)[C@H](CCC)NC(=O)Cc2cc(F)cc(F)c2)s1` (stereo partly specified) are 15.9 nM and 10.1 nM.
Consider `CCC[C@H](NC(=O)Cc1cc(F)cc(F)c1)C(=O)Nc1nc(C)c(C(C)=O)s1`, for which the concentration for half-maximal inhibition (IC50) was 20 nM on Gamma-secretase [1] and 27.7 nM on Gamma-secretase [2].
In the case of `CCC[C@H](NC(=O)Cc1cc(F)cc(F)c1)C(=O)Nc1ncc(C(C)NCc2ccccc2)s1` (stereo partly specified), the IC50 on Gamma-secretase [1] stood at 3 nM; at Gamma-secretase [2] it was 1.4 nM.
`CCC[C@H](NC(=O)Cc1cc(F)cc(F)c1)C(=O)Nc1ncc(C(C)N2CCOCC2)s1` (stereo partly specified): the IC50 on Gamma-secretase [1] is 3.8 nM; on Gamma-secretase [2], 2.4 nM.
On the same counts, the results for `CCC[C@H](NC(=O)[C@H](O)c1ccccc1)C(=O)Nc1ncc(C(O)(CC)CC)s1` are 141 nM and 183 nM.
`CCC[C@H](NC(=O)[C@@H](O)C(C)(C)C)C(=O)Nc1ncc(C(C)C)s1`: the IC50 came out at 45.1 nM at Gamma-secretase [1] and 20.1 nM on Gamma-secretase [2].
The corresponding values for `CCC[C@H](NC(=O)Cc1cc(F)cc(F)c1)C(=O)Nc1nc(C)c(C(C)N(C)C)s1` (stereo partly specified) are 28.3 nM and 39.7 nM.
Turning to `CCC[C@H](NC(=O)Cc1cc(F)cc(F)c1)C(=O)Nc1ncc(C(C)N2CCCC2)s1` (stereo partly specified), the IC50 at Gamma-secretase [1] was found to be 10 nM; on Gamma-secretase [2] it was 10.6 nM.

(Values after ChEMBL document CHEMBL1137444, “Thiazole-diamides as potent gamma-secretase inhibitors” (Bioorg Med Chem Lett, 2007).)
